Series [1] can be described thus: Cytotoxicity against rat NRK-49F cells assessed as cell survival rate at 10 uM incubated for 72 hrs by MTT assay. Particulars: read-out: Activity. It counts as cell-based. The gist of the method: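 NRK-49F cells were seeded at 0.5×10^5 cells/ml, cultured overnight, then exposed to compound 10 µM for 72 h. MTT was added and incubated 4 h, formazan dissolved in DMSO and absorbance read. Survival = (treated − zero)/(blank − zero) A ×100%, done in triplicate.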

For series [2], the system named is NRK-49F. Nature of the series: Inhibition of TGF-beta-induced collagen accumulation in rat NRK-49F cells at 10 uM incubated for 2 days by PSR staining based microscopic analysis relative to control. It counts as functional. The settings on record: 48 h, time 2 day. The gist of the method: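 NRK-49F cells were grown 3 days in DMEM with 5% FBS, then 2 days in DMEM with 1% ITS. Next came 2 days with TGF-β 5 ng/ml plus or minus compound 10 µM. Cells were fixed in 4% paraformaldehyde and stained 4 h with 0.1% Picrosirius Red, then rinsed with acetic acid. Dye was eluted with 0.1 M NaOH and OD read at 540 nm. Inhibition = […] ×100%, in triplicate.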

The subject of series [3] is NRK-49F. Nature of the series: Inhibition of TGF-beta-induced collagen accumulation in rat NRK-49F cells incubated for 2 days by PSR staining based microscopic analysis. The class given is functional, cell-based. Particulars: 48 h.
In another series the test system is L929. Nature of the series: Antimigratory activity in mouse L929 cells assessed as inhibition of TGF-beta-induced cell migration at 10 uM incubated for 24 hrs by wound healing assay. The class given is functional, cell-based. Put shortly: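 Mouse L929 fibroblasts (MEM, 10% FBS, 37 °C, 5% CO₂) were grown to confluence and scratched with a pipette tip to a 100 µm wound. They were then kept in serum-free medium with or without TGF-β 5 ng/ml and compound 10 µM for 24 h. Wounds were imaged by light microscopy at 0, 12 and 24 h.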

Structures are written as SMILES. Active and inactive are the calls of the source. No cut-off for these calls is given here.

This passage reports viability, inhibition and IC50 results from ChEMBL document CHEMBL4680254, “Design, synthesis and discovery of 2(1H)-quinolone derivatives for the treatment of pulmonary fibrosis through inhibition of TGF-β/smad dependent and independent pathway” (Eur J Med Chem, 2020).

As usually defined, the inhibition is how much of the control response was suppressed. As usually defined, the IC50 is the midpoint of a concentration-inhibition curve. A lower IC50 goes with greater potency.

In the case of `CCN(CC)CC(=O)Nc1ccc(Oc2cc(=O)[nH]c3ccccc23)cc1`, the viability at 72 h, 10 µM in series [1] was found to be 96.3%. The compound further yielded an inhibition at 10 µM in the series on NRK-49F [2] of 86.1%. The compound further came in with a half-inhibitory concentration (IC50) with NRK-49F [3] of 5.27 µM. Also, the inhibition entry with L929 is “Active”.
On to `CC(C)(C)OC(=O)N1CCN(CC(=O)Nc2ccc(Oc3cc(=O)[nH]c4ccccc34)c(F)c2)CC1`, for which, in series [1], the viability at 72 h, 10 µM came out at 86.2%. Also, in the series with NRK-49F [2], the inhibition at 10 µM was determined as 89.1%. The compound also returned an IC50 in the series with NRK-49F [3] of 6.12 µM. In the series on L929, the inhibition result was “Active”.
In the same order, the values of `CC(C)(C)N1CCN(CC(=O)Nc2ccc(Oc3cc(=O)[nH]c4ccccc34)c(F)c2)CC1` are 93.1%, 78%, 4.47 µM and “Active”.
In the same order, the values of `O=C(CN1CCCC1)Nc1ccc(Sc2cc(=O)[nH]c3ccccc23)cc1` are 87%, 80.9%, 5.33 µM and “Active”.
Turning to `O=C(CN1CCCCC1)Nc1ccc(Nc2cc(=O)[nH]c3ccccc23)cc1`, in series [1], the viability at 72 h, 10 µM was found to be 75.4%. Also, the inhibition at 10 µM with NRK-49F [2] was 24.4%.
In the case of `CC(=O)N1CCN(CC(=O)Nc2ccc(Sc3cc(=O)[nH]c4ccccc34)cc2)CC1`, the viability at 72 h, 10 µM in series [1] was found to be 101%. The compound also showed an inhibition at 10 µM with NRK-49F [2] of 39.4%.
Take `CC(C)(C)N1CCN(CC(=O)Nc2ccc(Oc3ccc4[nH]c(=O)ccc4c3)c(F)c2)CC1`: the viability at 72 h, 10 µM in series [1] was 83.3%. Also, the inhibition at 10 µM with NRK-49F [2] was determined as 61.5%.
Consider `CCN(CC)CC(=O)Nc1ccc(Sc2cc(=O)[nH]c3ccccc23)cc1`, for which, in series [1], the viability at 72 h, 10 µM was 85.5%. In the series on NRK-49F [2], this compound returned an inhibition at 10 µM of 58.6%.
For the compound `CCN(CC)CC(=O)Nc1ccc(Oc2cc(=O)[nH]c3ccccc23)c(F)c1`, in series [1], the viability at 72 h, 10 µM was determined as 106%. This compound showed an inhibition at 10 µM with NRK-49F [2] of 58.8%.
Regarding `CCN1CCN(CC(=O)Nc2ccc(Sc3cc(=O)[nH]c4ccccc34)cc2)CC1`, the viability at 72 h, 10 µM in series [1] amounted to 78%. Moreover, in the series on NRK-49F [2], at 10 µM the inhibition was 56.6%.
Consider `O=C(CN1CCCCC1)Nc1ccc(Oc2cc(=O)[nH]c3ccccc23)c(F)c1`, for which the viability at 72 h, 10 µM in series [1] was determined as 87.2%. The compound also came in with an inhibition at 10 µM in the series with NRK-49F [2] of 38.3%.
For the compound `O=C(CN1CCOCC1)Nc1ccc(Oc2cc(=O)[nH]c3ccccc23)cc1`, the viability at 72 h, 10 µM in series [1] was found to be 95.7%. This compound also yielded an inhibition at 10 µM in the series on NRK-49F [2] of 59.3%.
In the same order, the values of `CC(C)(C)OC(=O)N1CCN(CC(=O)Nc2ccc(Oc3cc(=O)[nH]c4ccccc34)cc2)CC1` are 75.6% and 76.2%.
In the same order, the values of `O=C(CN1CCN(C(=O)C2CC2)CC1)Nc1ccc(Oc2ccc3ccc(=O)[nH]c3c2)c(F)c1` are 98.2% and 56.6%.
In the same order, the values of `CC1CCN(CC(=O)Nc2ccc(Nc3cc(=O)[nH]c4ccccc34)cc2)CC1` are 82.5% and 20.1%.
